Data on 167 variants can be found in the RNAGym collection of RNA variant scans (doi:10.1038/nmeth.2970).

To fix the notation:
B1: NELF-E aptamer (parent)
chain: CCCAACGACUGCCGAGCGAGAUUACGCUUGAGCGCCCCACUGAGGAUGCCCACGGGCGAUUGGGGCACGG

This data set covers variants of B1. Kind of data set: HiTS-RAP. The conditions noted are these: with NELF-E (Drosophila). Put shortly:
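Kd came from weighted Hill fits to the first binding curve, with intensities normalised to sequencing intensity and averaged per sequence, keeping only fits whose variance was below 1,000,000. That curve was imaged on an Illumina GAIIx flowcell, where sequenced aptamer DNA templates with a T7 promoter and ter site had been transcribed in situ by T7 RNA polymerase and halted by GST-Tus (30 minutes, 37°C). Before each image, clusters equilibrated for 30 minutes at room temperature with NELF-E-mOrange at 0.064 to 1000 nM in HEPES binding buffer.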
For the variant A5U U41G, the Kd was determined as 6.01 nM.
Take A5U U41A: the Kd is 80.9 nM.
In the case of A5U A24G, the Kd stood at 6.39 nM.
Then A5U A24U, with 6.21 nM.
Then A5U G42A, with 67.8 nM.
In the case of A5U U29A, the Kd came out at 5.62 nM.
Consider A5U U29G, for which the Kd turned out to be 5.91 nM.
On to A5U U29C, for which the Kd was 8.32 nM.
Regarding C6A C9G, the Kd was 7.55 nM.
Regarding C6A C13G, the Kd is 5.49 nM.
Then A5G A19U, with 7.26 nM; and A5G A19G, with 5.88 nM; and C6G C25G, with 5.65 nM.
C6G C25U: the Kd was 5.65 nM.
On to A5U C50U, for which the Kd came out at 15 nM.
For C6G U41G, the Kd amounted to 5.12 nM.
Consider C6G U41C, for which the Kd was determined as 64.8 nM.
For C6G U41A, the Kd came out at 103 nM.
For C6G G18A, the Kd worked out at 4.48 nM.
With C6G G18U, the Kd was 6.37 nM.
In the case of A5U C53U, the Kd is 4.46 nM.
Regarding A5U, the Kd was determined as 5.66 nM.
A5G: the Kd was 5.54 nM.
A5G C40U: the Kd came to 60.2 nM.
As to C6G A19U, the Kd amounted to 5.95 nM.
Consider C6G A19G, for which the Kd was 5.53 nM.
With A5G G34A, the Kd turned out to be 5.89 nM.
The value for A5U G56A was 7.71 nM; that for A5U G56U was 6.51 nM; that for C6G A59G was 54.9 nM.
In the case of C6G A59U, the Kd is 25.7 nM.
On to C6G G44U, for which the Kd was 8.75 nM.
Consider C6G G44A, for which the Kd was 61 nM.
Consider A5U U28C, for which the Kd amounted to 7.9 nM.
On to A5U U28G, for which the Kd stood at 7.17 nM.
The value for C6G C51U was 7.16 nM; that for A5U A21G was 7.74 nM.
Consider A5U A21U, for which the Kd came to 6.61 nM.
With A5U C25G, the Kd was determined as 6.13 nM.
The value for A5U C12G was 6.84 nM; that for A5U C12U was 6.37 nM; that for C6G C17G was 5.02 nM.
For C6G C17U, the Kd was determined as 6.03 nM.
Then C6G U29G, with 4.97 nM; and C6G U29A, with 5.51 nM.
For C6G U29C, the Kd stood at 4.69 nM.
On to A5U C17U, for which the Kd is 6.66 nM.
Then A5U C17G, with 6.36 nM; and C6G G11A, with 6.31 nM; and C6G G11U, with 5.8 nM.
Then C6G A15G, with 5.46 nM; and C6G A15U, with 6.24 nM.
Then A5G A31G, with 7.69 nM; and A5G A31U, with 5.74 nM.
For the variant C6G G45U, the Kd came out at 9.94 nM.
In the case of C6G G45A, the Kd was found to be 91 nM.
Then C6G C53G, with 7.67 nM; and C6G C53U, with 4.15 nM.
For the variant A5C C13G, the Kd was 6.73 nM.
On to A5G G14U, for which the Kd came to 6.38 nM.
As to A5G G14A, the Kd was determined as 6.54 nM.
Then A5G U29G, with 6.19 nM; and A5G U29A, with 6.04 nM; and A5G U29C, with 6.65 nM.
In the case of C6G G34U, the Kd is 5.79 nM.
With C6G G34A, the Kd is 8 nM.
In the case of A5G A52U, the Kd is 17 nM.
For A5G A52G, the Kd is 4.26 nM.
For C6G A52G, the Kd was 4.45 nM.
C6G A52U: the Kd was found to be 16.1 nM.
For A5G A24G, the Kd was 6.27 nM.
Take C6G G64C: the Kd was 6.39 nM.
Take C6G G64U: the Kd was determined as 6.35 nM.
For the variant C6G G64A, the Kd amounted to 7.6 nM.
Take A5U G20A: the Kd was found to be 6.68 nM.
The value for A5U G20U was 7.83 nM; that for A5G C12G was 6.02 nM; that for A5G C12A was 5.04 nM.
Take A5G C12U: the Kd came out at 6.51 nM.
A5G U47G: the Kd came to 7.6 nM.
Then A5C G7U, with 7.5 nM; and C6G G63A, with 19.7 nM; and C6G G63U, with 10.8 nM.
The value for C6A U23G was 7.03 nM; that for C6G A8C was 6.37 nM; that for C6G A8G was 5.5 nM.
Then C6G A8U, with 5.7 nM; and C6G C33U, with 5.41 nM; and C6G C33G, with 5.77 nM.
Take C6G U23C: the Kd was determined as 4.4 nM.
As to C6G U23G, the Kd is 4.81 nM.
On to C6G U23A, for which the Kd was 5.12 nM.
For C6A G7U, the Kd amounted to 6.56 nM.
Consider C6G C35U, for which the Kd was determined as 16.8 nM.
With C6G C35G, the Kd worked out at 7.18 nM.
On to A5G C37U, for which the Kd was determined as 10.4 nM.
Take A5G A46U: the Kd amounted to 90.8 nM.
With A5G A46G, the Kd was 15.3 nM.
Then A5U G16U, with 6.86 nM.
Turning to A5U G16A, the Kd turned out to be 8.1 nM.
For C6A C12G, the Kd was determined as 6.54 nM.
For C6G C36U, the Kd was 7.42 nM.
The value for A5U A43U was 99.1 nM; that for A5U A43G was 15.1 nM.
In the case of A5U C13U, the Kd was 7.12 nM.
In the case of A5U C13G, the Kd worked out at 5.56 nM.
Consider C6G G65U, for which the Kd came to 6.3 nM.
The value for C6G G65A was 4.46 nM; that for A5G G65U was 6.76 nM.
Then A5U G63A, with 9.5 nM; and A5U G63U, with 15.8 nM.
The value for C6G C12U was 5.53 nM; that for C6G C12G was 5.68 nM; that for C6G C12A was 6.77 nM.
Consider A5U A67U, for which the Kd was found to be 7.25 nM.
Take A5U A67G: the equilibrium dissociation constant (Kd) came out at 6.53 nM.
In the case of C6G C27U, the Kd is 5.23 nM.
A5G U28G: the Kd amounted to 7.79 nM.
Then A5G U28C, with 10.2 nM; and A5G G45A, with 21.9 nM; and A5G G45U, with 7.32 nM.
As for C6G G48U, the Kd worked out at 5.75 nM.
Take C6G G48A: the Kd turned out to be 11.6 nM.
The value for A5U A46G was 34.6 nM; that for A5G U22C was 5.45 nM.
A5G U22G: the Kd came out at 5.89 nM.
As for A5G C25G, the Kd came to 6.52 nM.
With A5G A43U, the Kd worked out at 33.6 nM.
Consider A5G A43G, for which the Kd amounted to 25.6 nM.
A5G C9G: the Kd was determined as 5.97 nM.
The value for A5G C9U was 6.36 nM; that for A5U G64A was 8.76 nM.
As to A5U G55U, the Kd was 8.79 nM.
Then A5U G55A, with 7.03 nM; and C6G U22C, with 5.08 nM; and C6G U22G, with 5.09 nM.
Then A5G G42A, with 27.1 nM; and A5U A19U, with 6 nM.
Consider A5U A19G, for which the Kd was found to be 7.47 nM.
Regarding A5G G18A, the Kd was 5.15 nM.
Then A5G G18U, with 6.11 nM.
In the case of A5U U22C, the Kd came out at 5.1 nM.
As to A5U U22G, the Kd came out at 6.13 nM.
In the case of C6G C37A, the Kd came out at 18.7 nM.
C6G C37U: the Kd came to 23.4 nM.
As for A5G G56A, the Kd turned out to be 11.2 nM.
In the case of A5G G56U, the Kd turned out to be 7.96 nM.
Then C6G A21G, with 5.74 nM; and C6G A21U, with 5.06 nM.
On to A5U G34A, for which the Kd was 5.54 nM.
With A5C U29G, the Kd was found to be 7.04 nM.
Take C6A: the Kd was found to be 6.13 nM.
With C6G, the Kd came out at 4.75 nM.
For A5G C50G, the Kd amounted to 6.45 nM.
For the variant A5G C50U, the Kd came to 21.6 nM.
On to A5G G62A, for which the Kd turned out to be 13.5 nM.
In the case of A5G C66U, the Kd is 6.42 nM.
Then A5U G11U, with 6.52 nM.
For A5U G11A, the Kd stood at 7.76 nM.
Turning to A5G A67G, the Kd amounted to 6.71 nM.
For A5G A67U, the Kd amounted to 7.84 nM.
Take C6A C17G: the dissociation constant Kd worked out at 7.95 nM.
A5G G54A: the Kd amounted to 12.9 nM.
For the variant A5U U23A, the Kd is 5.58 nM.
Consider A5U U23G, for which the Kd worked out at 6.01 nM.
Then A5U C6U, with 4.75 nM.
Then A5U C6A, with 7.45 nM.
